WT yeast gro inh: growth inhibition of WT strain, primary screen, mitochondrial fusion inhibitor project, WT and mutant strains, chemical genetic; mitochondrial fusion phenotypic screen; inhibition, % at 10 µM; 2.1% of 190,000 active; AID 1362, 2008; in the data active = inhibition above about 58%; tested in S. cerevisiae
Diaph act CS: compounds boosting diaphorase resazurin reduction – biochemical, uHTS, resorufin fluorescence, counter-screen for diaphorase-coupled primary assays, primary screen. activation factor at 20 µM. 0.005% of 190,000 active. Diaphorase/resazurin coupled assay, 16 min; active compounds read high; 1 = vehicle wells, 0 = NADH-free wells. AID 1229, 2008;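 active = diaphorase activity raised at least twofold by the compound at 20 µM; inactive = activation factor below 2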
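Measured by – red resorufin fluorescence at 544/590 nm excitation/emission · Test system – Clostridium kluyveri diaphorase, purified enzyme · Incubation – reaction time 16 min, room temperature · Buffer or medium – 50 mM HEPES pH 7.4 with 4.542 mM MgCl2, 0.005% Tween 20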
Diaph inh CS: diaphorase inhibitors and chemical oxidizers, primary screen, counter-screen for diaphorase-coupled primary assays, biochemical, uHTS, resorufin fluorescence | AID 1217, 2008 | inhibition, % at 20 µM | 0.69% of 190,000 active | diaphorase resazurin-to-resorufin fluorescence, NADH, 16 min; bacterial (C. kluyveri) enzyme, not human;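 active = primary screen inhibition at 20 µM above a set limit, cut at about 50% in these data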;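 also: plate controls were DMSO with full reaction for no effect and wells lacking NADH for full effect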
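System: Bacterial diaphorase enzyme (C. kluyveri) | Incubation: 16-min room-temperature incubation before reading | Benchmarks: No-NADH positive control and DMSO neutral control | Measured by: Resorufin fluorescence 544/590 nm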
L major viab: Leishmania major promastigote growth inhibition, primary screen | AID 1063, 2008 | 9% of 200,000 active | inhibition, % at 10 µM | Leishmania major promastigotes, resazurin fluorescence viability;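 also: promastigotes grown with compound for 44 hours at 28 °C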
G6PDH counter: L. mesenteroides G6PDH inhibitors, counter-screen for G6PDH-coupled screening assays, biochemical, Leuconostoc mesenteroides enzyme; glucose-6-phosphate dehydrogenase [Leuconostoc mesenteroides]; Purified L. mesenteroides G6PDH, diaphorase/resazurin coupled fluorescence, 45 min; inhibition, % at 5 µM; 0.12% of 200,000 active; AID 1020, 2008
An asterisk follows results filed as active; . = no result shown. Only some compounds are listed: those with a hit (about 11% of all), similar ones and a draw of the others. Rule as the data show it, unless noted: active = inhibition above about 50%; inactive = the rest.

SMILES	WT yeast gro inh	Diaph act CS	Diaph inh CS	L major viab	G6PDH counter
O=S(=O)(Cc1ccc(Cl)cc1)N1CCCC1	-19	0.9	8	-3	4
C/C(CC(=O)Nc1ccc2c(c1)OCCO2)=N\NC(=O)c1ccccn1	-13	0.9	5	-2	3
COc1ccc(N2CCN(C(CNC(=O)C3CCCCC3)c3cccnc3)CC2)cc1 (stereo not drawn)	29	0.9	5	87*	4
Cc1ccc(-c2csc(NC(=O)CSc3nnc4c(n3)[nH]c3ccccc34)n2)cc1	28	0.9	11	3	-1
O=C1CC(Cc2ccccc2)C(=O)N1CCc1ccc2c(c1)OCO2 (stereo not drawn)	-1	0.8	17	100*	3
CCOc1ccc(OCCOc2ncnc3ccccc23)cc1	17	0.9	15	-1	2
c1ccc(CCc2nn3c(Cc4ccccc4)nnc3s2)cc1	-18	1	-1	4	-12
CC12CCC(C(=O)NCc3cccnc3)(OC1=O)C2(C)C (stereo not drawn)	-1	0.9	10	-5	8
O=C(CCC(=O)OCC(=O)c1ccc(Cl)cc1)NC1CCCCC1	5	0.9	10	-13	2
CC1=[N+](C)N(c2ccccc2)C(=O)C1N=Cc1c(Cl)cccc1Cl (stereo not drawn)	-3	0.8	16	2	11
COCc1cc(/C=N\NC(=O)Cc2ccc(OC)cc2)ccc1OC	-11	1	4	7	-4
Cc1nc(-c2ccc(NC(=O)c3ccccc3Br)cc2)cs1	13	0.8	23	71*	-2
CCC(C)n1c(/C=C/c2ccccc2)nc2ccccc21 (stereo not drawn)	47	0.9	13	93*	-14
Cc1cc(C(=O)N/N=C/c2ccc(O)c(O)c2O)c(C)n1-c1ccccc1	-8	0.1	89*	-8	-3
COC(=O)NCC(c1cccnc1)N1CCN(c2ccccc2OC)CC1 (stereo not drawn)	19	1	4	70*	0
Cc1c(C(=O)N2CCc3ccccc3C2)oc2ccc(S(=O)(=O)N3CCCCCC3)cc12	17	0.8	20	66*	-2
CCNC(=S)NC1CC2CCC(C1)N2Cc1ccccc1 (stereo not drawn)	4	1	2	27	5
COc1ccc(-c2[nH]c(-c3ccc(C)cc3)nc2SCC(=O)NC2CCCC2)cc1	35	0.9	10	84*	9
CCn1cc(C(=O)O)c(=O)c2cc(F)c(N/N=C/c3ccccc3[N+](=O)[O-])cc21	9	1.1	-12	78*	12
COC(=O)C1=C(O)/C(=C\c2ccc(CNC(=O)C(=O)Nc3ccc(C)cc3)o2)N=C1C	76*	0.9	10	-1	2
CCOc1cccc(N(C(=O)C2COc3ccccc3O2)C(C(=O)NC2CCCCC2)c2ccc(O)cc2)c1 (stereo not drawn)	1	0.9	12	82*	13
O=C(NCc1ccc(Cl)cc1)C(=O)c1c[nH]c2ccccc12	7	0.8	24	-8	-1
COc1ccc(C(=O)NCC(c2cccnc2)N2CCN(c3ccccc3OC)CC2)cc1OC (stereo not drawn)	12	0.9	8	74*	-15
CCC(C)OC(=O)C[N+](C)(C)CCOC1CC2CCC1(C)C2(C)C (stereo not drawn)	-2	0.9	12	96*	17
COc1cc(/C=N/NC(=O)COc2ccccc2[N+](=O)[O-])ccc1OC(=O)c1ccco1	13	0.9	14	57*	19
SMILES	WT yeast gro inh	Diaph act CS	Diaph inh CS	L major viab	G6PDH counter
CC(=O)N(CCCN(C)C)CCC(C)CCC=C(C)C (stereo not drawn)	12	0.9	8	100*	-3
Cc1ccc(C2CC(c3cccs3)=NN2S(=O)(=O)c2ccc(C)cc2)cc1 (stereo not drawn)	61*	0.9	12	13	-14
COc1ccccc1NC(=O)c1ccc(NC(=O)COC(=O)CCC2CCCC2)cc1	34	0.8	24	-4	-2
CCn1cc([N+](=O)[O-])c(C(=O)N2N=C(c3ccc4ccccc4c3)CC2c2cc(Br)ccc2O)n1 (stereo not drawn)	3	0.7	30	100*	-1
Cc1cc(=O)oc2c1ccc1oc(/C(=N/O)c3ccccc3)c(C)c12	21	0.6	38	-5	-54
COc1ccc(CN(C)C(C)C(=O)Nc2ccc(S(=O)(=O)N3CCCC3)cc2)c(OC)c1OC (stereo not drawn)	8	0.9	12	27	4
CCN(CC)S(=O)(=O)c1ccc2oc(C(=O)NCc3ccc(C)cc3)c(C)c2c1	49	0.8	21	14	1
CCC1=Nc2cc(C(=O)NCc3ccco3)ccc2Sc2ccc(C)cc21	23	0.8	18	67*	0
Cc1ccc(CC(=O)N2CCN(c3ccccn3)CC2)cc1	-9	0.9	11	-2	2
COc1cccc(OC)c1C(=O)Nc1cc(C)nn1-c1nc2ccccc2[nH]1	16	0.8	24	66*	-2
COC(=O)CSc1ccc(S(=O)(=O)N2CCC(C)CC2)cc1[N+](=O)[O-]	4	1.1	-11	-10	6
CC(=O)Nc1ccc(NC(=O)C(C)Oc2ccc(Cl)cc2Cl)cc1 (stereo not drawn)	7	0.9	10	57*	0
COc1ccc(/C=C/C(=O)C(C(N)=O)=C2SCCS2)cc1	-8	1	4	44	-2
CSc1cccc(CN2CCN(CCC(C)C)C(CCO)C2)c1 (stereo not drawn)	15	0.8	16	79*	4
COc1ccc(-c2cc(C(=O)Nc3cccc(S(=O)(=O)NCc4ccco4)c3)c3ccccc3n2)cc1OC	12	0.9	14	72*	-8
CC1(C)CC(c2nc(-c3ccc(Cl)cc3)cs2)CCS1 (stereo not drawn)	66*	0.9	11	-4	1
Cc1cc(C)nc(NC2=NCC(=O)N2c2ccc3c(c2)OCCO3)n1	95*	0.8	19	-1	6
O=C(NC(=S)NCc1ccccc1)C1CC1	8	0.9	11	-2	3
COc1ccc(-c2csc3ncnc(Cl)c23)cc1	-11	0.8	20	6	12
COC(=O)[C@@]1(Cc2ccc(F)cc2)[C@H]2c3cc(C(=O)N(C)C)n(Cc4ccc(OC(F)(F)F)cc4)c3C[C@H]2CN1C(=O)c1ccccc1	30	0.8	22	83*	6
CC(=O)c1c(C)n(C)c2ccc(OC(=O)c3ccc([N+](=O)[O-])cc3)cc12	-5	0.9	9	-4	9
Cc1[nH][nH]c(=O)c1C(c1c(C)[nH][nH]c1=O)c1cn(Cc2ccc(Cl)c(Cl)c2)c2ccccc12	71*	0.6	38	99*	-11
CCOc1ccc(OCc2ccc(C(=O)N/N=C(\C)c3ccccn3)cc2)cc1	5	1.2	-17	19	0
CCOC(=O)c1c(NC(=O)C2CCCN(S(=O)(=O)c3ccc(C)cc3)C2)sc2c1CCCC2 (stereo not drawn)	-4	0.7	26	6	-1

Screening results as filed in PubChem BioAssay.
